Measurements published in ChEMBL document CHEMBL1145462, “In vivo pharmacodynamic activity of the glycopeptide dalbavancin” (Antimicrob Agents Chemother, 2007).
Converted amounts (≈) assume the structure as drawn.

Tests used:
Staphylococcus aureus [1] = assay: AUC/MBC ratio of Staphylococcus aureus ATCC 25923 infected neutropenic mouse thigh infection model at 214 mg/kg, ip administered every 72 hrs by 2-log killing experiment; format: functional; settings: route intraperitoneal
Staphylococcus aureus [2] = assay: AUC/MIC ratio of Staphylococcus aureus Smith infected neutropenic mouse thigh infection model at 95 mg/kg, ip administered every 72 hrs by 1-log killing experiment; format: functional; settings: route intraperitoneal
Streptococcus pneumoniae [3] = assay: AUC/MIC ratio of Streptococcus pneumoniae ATCC 10813 infected neutropenic mouse thigh infection model at 0.82 mg/kg, ip administered every 72 hrs by 2-log killing experiment; format: functional; settings: route intraperitoneal
[4] = Half life in bacterial pathogen-infected neutropenic Swiss ICR mouse thigh infection model at 40 mg/kg, ip; format: ADME, organism-based; parameters: dose 40 mg/kg, route intraperitoneal; settings: in vivo
Outline: (§1)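 Thigh-infected neutropenic mice received single intraperitoneal doses (2.5, 5, 10, 20, 40, 80 mg/kg; 0.2 ml/dose). Blood was drawn by retroorbital aspiration from groups of three mice at 0.5, 1, 2, 4, 6, 24, 48, 72 and 96 h. Plasma levels were measured by microbiologic assay with Bacillus subtilis (detection limit 0.10 mg/liter). Noncompartmental analysis was used: half-life by linear least-squares regression, AUC by trapezoidal rule.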

[5] = AUC in bacterial pathogen-infected neutropenic Swiss ICR mouse thigh infection model at 20 mg/kg, ip; format: ADME, organism-based; parameters: dose 20 mg/kg, route intraperitoneal; settings: in vivo; outline: as §1
Staphylococcus aureus [6] = assay: AUC/MIC ratio of methicillin-resistant Staphylococcus aureus infected neutropenic mouse thigh infection model at 53.5 mg/kg, ip administered every 24 hrs by 2-log killing experiment; format: functional; settings: route intraperitoneal
Staphylococcus aureus [7] = assay: AUC/MBC ratio of methicillin-resistant Staphylococcus aureus infected neutropenic mouse thigh infection model at 53.5 mg/kg, ip administered every 24 hrs by 2-log killing experiment; format: functional; settings: route intraperitoneal
Staphylococcus aureus [8] = assay: AUC/MBC ratio of Staphylococcus aureus 33591 infected neutropenic mouse thigh infection model at 22.3 mg/kg, ip administered every 24 hrs by static effect experiment; format: functional; settings: route intraperitoneal
Staphylococcus aureus [9] = assay: AUC/MBC ratio of Staphylococcus aureus ATCC 25923 infected neutropenic mouse thigh infection model at 42.7 mg/kg, ip administered every 24 hrs by static effect experiment; format: functional; settings: route intraperitoneal
Staphylococcus aureus [10] = assay: AUC/MIC ratio of Staphylococcus aureus Smith infected neutropenic mouse thigh infection model at 50.7 mg/kg, ip administered every 24 hrs by 1-log killing experiment; format: functional; settings: route intraperitoneal
Staphylococcus aureus [11] = assay: AUC/MIC ratio of Staphylococcus aureus 307109 infected neutropenic mouse thigh infection model at 34 mg/kg, ip administered every 72 hrs by 1-log killing experiment; format: functional; settings: route intraperitoneal
Streptococcus pneumoniae [12] = assay: AUC/MIC ratio of Streptococcus pneumoniae 1325 infected neutropenic mouse thigh infection model at 1.6 mg/kg, ip administered every 24 hrs by 1-log killing experiment; format: functional; settings: route intraperitoneal
Staphylococcus aureus [13] = assay: AUC/MBC ratio of Staphylococcus aureus 33591 infected neutropenic mouse thigh infection model at 114 mg/kg, ip administered every 72 hrs by 2-log killing experiment; format: functional; settings: route intraperitoneal
Streptococcus pneumoniae [14] = assay: AUC/MIC ratio of Streptococcus pneumoniae 1199 infected neutropenic mouse thigh infection model at 0.99 mg/kg, ip administered every 72 hrs by 2-log killing experiment; format: functional; settings: route intraperitoneal
Staphylococcus aureus [15] = assay: Antibacterial activity against methicillin-resistant Staphylococcus aureus in presence of 95% mouse serum ultrafiltrate; format: functional
Outline: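 MIC determined in broth, heat-treated (100°C, 30 min) 95% mouse serum, and 95% mouse serum ultrafiltrate, using arithmetic dilutions of 0.02 mg/liter per tube. Protein binding estimated as (MIC in 95% serum − MIC in ultrafiltrate)/MIC in 95% serum.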

Streptococcus pneumoniae [16] = assay: Bactericidal activity in Streptococcus pneumoniae ATCC 10813 infected non-neutropenic mouse thigh infection model assessed as drug level causing 1-log reduction of bacterial count at 2.03 mg/kg/6days; format: functional
Streptococcus pneumoniae [17] = assay: Antibacterial activity against Streptococcus pneumoniae ATCC 10813 by microdilution method; format: functional
Outline: (§2)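 MIC and MBC were determined by CLSI broth microdilution, in duplicate on at least two occasions. Staphylococci were grown in Mueller-Hinton broth and agar; pneumococci were plated on sheep blood agar.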

Staphylococcus aureus [18] = assay: Bactericidal activity against […] Staphylococcus aureus ATCC 29213 infected neutropenic Swiss ICR mouse thigh infection model assessed as drug level causing 1-log reduction of bacterial count at 267 mg/kg, ip dosed every 24 hrs; format: functional; settings: route intraperitoneal
[19] = Half life in bacterial pathogen-infected neutropenic Swiss ICR mouse thigh infection model at 10 mg/kg, ip; format: ADME, organism-based; parameters: dose 10 mg/kg, route intraperitoneal; settings: in vivo; outline: as §1
Staphylococcus aureus [20] = assay: AUC/MBC ratio of Staphylococcus aureus 33591 infected neutropenic mouse thigh infection model at 93 mg/kg, ip administered every 72 hrs by 1-log killing experiment; format: functional; settings: route intraperitoneal
Staphylococcus aureus [21] = assay: Antibacterial activity against Staphylococcus aureus 31005 by microdilution method; format: functional; outline: as §2
Staphylococcus aureus [22] = assay: Antibacterial activity against Staphylococcus aureus ATCC 25923 by microdilution method; format: functional; outline: as §2
[23] = Half life in bacterial pathogen-infected neutropenic Swiss ICR mouse thigh infection model at 20 mg/kg, ip; format: ADME, organism-based; parameters: dose 20 mg/kg, route intraperitoneal; settings: in vivo; outline: as §1
[24] = Cmax in bacterial pathogen-infected neutropenic Swiss ICR mouse thigh infection model at 40 mg/kg, ip; format: ADME, organism-based; parameters: dose 40 mg/kg, route intraperitoneal; settings: in vivo; outline: as §1
Staphylococcus aureus [25] = assay: AUC/MIC ratio of Staphylococcus aureus 33591 infected neutropenic mouse thigh infection model at 27.7 mg/kg, ip administered every 24 hrs by 1-log killing experiment; format: functional; settings: route intraperitoneal
Streptococcus pneumoniae [26] = assay: AUC/MIC ratio of Streptococcus pneumoniae 1199 infected neutropenic mouse thigh infection model at 0.72 mg/kg, ip administered every 72 hrs by static effect experiment; format: functional; settings: route intraperitoneal
Staphylococcus aureus [27] = assay: AUC/MIC ratio of Staphylococcus aureus 31005 infected neutropenic mouse thigh infection model at 127 mg/kg, ip administered every 72 hrs by 2-log killing experiment; format: functional; settings: route intraperitoneal

CN[C@H]1C(=O)N[C@@H]2Cc3ccc(cc3)Oc3cc4cc(c3O[C@@H]3O[C@H](C(=O)O)[C@@H](O)[C@H](O)[C@H]3NC(=O)CCCCCCCCC(C)C)Oc3ccc(cc3Cl)[C@@H](O)[C@@H]3NC(=O)[C@H](NC(=O)[C@@H]4NC(=O)[C@@H](NC2=O)c2cc(cc(O)c2Cl)Oc2cc1ccc2O)c1ccc(O)c(c1)-c1c(O[C@H]2O[C@H](CO)[C@@H](O)[C@H](O)[C@@H]2O)cc(O)cc1[C@@H](C(=O)NCCCN(C)C)NC3=O [DALBAVANCIN]
Ratio (Staphylococcus aureus [1]): 88.1
RatioAUC/MIC (Staphylococcus aureus [2]): 163
RatioAUC/MIC (Streptococcus pneumoniae [3]): 1.6
half-life [4]: 582 min
AUC [5]: 2260 µg·h/mL
RatioAUC/MIC (Staphylococcus aureus [6]): 519
Ratio (Staphylococcus aureus [7]): 125
Ratio (Staphylococcus aureus [8]): 46
Ratio (Staphylococcus aureus [9]): 52
RatioAUC/MIC (Staphylococcus aureus [10]): 248
RatioAUC/MIC (Staphylococcus aureus [11]): 108
RatioAUC/MIC (Streptococcus pneumoniae [12]): 31.8
Ratio (Staphylococcus aureus [13]): 94
RatioAUC/MIC (Streptococcus pneumoniae [14]): 35.3
MIC (Staphylococcus aureus [15]): 0.5 µg/mL
Activity (Streptococcus pneumoniae [16]): 2.35
MBC (Streptococcus pneumoniae [17]): 0.03 µg/mL (≈ 0.0165 µM)
MIC (Streptococcus pneumoniae [17]): 0.03 µg/mL (≈ 0.0165 µM)
ED 1-log kill (Staphylococcus aureus [18]): 267 mg/kg/day
half-life [19]: 750 min
Ratio (Staphylococcus aureus [20]): 76.6
MBC (Staphylococcus aureus [21]): 0.12 µg/mL (≈ 0.0661 µM)
MIC (Staphylococcus aureus [21]): 0.06 µg/mL (≈ 0.033 µM)
MBC (Staphylococcus aureus [22]): 0.5 µg/mL (≈ 0.275 µM)
MIC (Staphylococcus aureus [22]): 0.12 µg/mL (≈ 0.0661 µM)
half-life [23]: 456 min
Cmax [24]: 663 µg/mL
RatioAUC/MIC (Staphylococcus aureus [25]): 121
RatioAUC/MIC (Streptococcus pneumoniae [26]): 10.3
RatioAUC/MIC (Staphylococcus aureus [27]): 364
